Key:
Format in all cases: functional
Cavia porcellus [1] = species on record: Cavia porcellus; assay: Open epicutaneous test for sensitization in presence of lactone 8 (pretreated with bihapten 1)as sensitizer on guinea pigs with skin intensity test scale (erythema plus swelling going well beyond); Value indicates number of animals
Outline: (§1)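 Female Himalayan spotted guinea pigs (300–500 g) sensitized with three intradermal nuchal injections (0.1 mL) on alternate days of the hapten (2.5% w/v) emulsified 1:1 in Freund's complete adjuvant/saline. Elicitation by open epicutaneous test with the hapten at 2% w/v in 4:1 acetone/olive oil. Eight animals per group, with FCA-treated controls. Average skin reaction is the sum of test scores divided by the number of animals tested.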

Cavia porcellus [2] = species on record: Cavia porcellus; assay: Open epicutaneous test for sensitization in presence of lactone 8 as sensitizer on guinea pigs with skin intensity test scale (erythema plus swelling going well beyond); Value indicates number of animals; outline: as §1
Cavia porcellus [3] = species on record: Cavia porcellus; assay: Open epicutaneous test for sensitization in presence of lactone 8 as sensitizer on guinea pigs as number of positive animals responded; outline: as §1
Cavia porcellus [4] = species on record: Cavia porcellus; assay: Open epicutaneous test for sensitization as average skin reaction in presence of lactone 8 as sensitizer on guinea pigs; Value indicates number of animals; outline: as §1
Cavia porcellus [5] = species on record: Cavia porcellus; assay: Open epicutaneous test for sensitization in presence of lactone 8 (pretreated with bihapten 1) as sensitizer on guinea pigs as number of positive animals responded; outline: as §1
Cavia porcellus [6] = species on record: Cavia porcellus; assay: Open epicutaneous test for sensitization in presence of lactone 8 as sensitizer on guinea pigs with skin intensity test scale (no reaction); Value indicates number of animals; outline: as §1
Cavia porcellus [7] = species on record: Cavia porcellus; assay: Open epicutaneous test for sensitization in presence of bihapten 1 as sensitizer on guinea pigs with skin intensity test scale (no reaction); Value indicates number of animals; outline: as §1
Cavia porcellus [8] = species on record: Cavia porcellus; assay: Open epicutaneous test for sensitization as average skin reaction in presence of lactone 8 (pretreated with bihapten 1) as sensitizer on guinea pigs; Value indicates number of animals; outline: as §1
Cavia porcellus [9] = species on record: Cavia porcellus; assay: Open epicutaneous test for sensitization in presence of bihapten 1 as sensitizer on guinea pigs as number of positive animals responded; outline: as §1
Cavia porcellus [10] = species on record: Cavia porcellus; assay: Open epicutaneous test for sensitization in presence of lactone 8 as sensitizer on guinea pigs with skin intensity test scale (erythema plus swelling of the test area); Value indicates number of animals; outline: as §1
Cavia porcellus [11] = species on record: Cavia porcellus; assay: Open epicutaneous test for sensitization in presence of lactone 8 as sensitizer on guinea pigs with skin intensity test scale (slight erythema not covering the whole test area); Value indicates number of animals; outline: as §1
Cavia porcellus [12] = species on record: Cavia porcellus; assay: Open epicutaneous test for sensitization in presence of lactone 8 (pretreated with bihapten 1)as sensitizer on guinea pigs with skin intensity test scale (no reaction); Value indicates number of animals; outline: as §1
Cavia porcellus [13] = species on record: Cavia porcellus; assay: Open epicutaneous test for sensitization as average skin reaction in presence of bihapten 1 as sensitizer on guinea pigs; Value indicates number of animals; outline: as §1
Cavia porcellus [14] = species on record: Cavia porcellus; assay: Open cutaneous test for sensitization in presence of lactone 8 (pretreated with bihapten 1)as sensitizer on guinea pigs with skin intensity test scale (slight erythema not covering the whole test area); Value indicates number of animals; outline: as §1
Cavia porcellus [15] = species on record: Cavia porcellus; assay: Open epicutaneous test for sensitization in presence of lactone 8 (pretreated with bihapten 1)as sensitizer on guinea pigs with skin intensity test scale (definite erythema covering the whole test area); Value indicates number of animals; outline: as §1
Cavia porcellus [16] = species on record: Cavia porcellus; assay: Open epicutaneous test for sensitization in presence of bihapten 1 as sensitizer on guinea pigs with skin intensity test scale (slight erythema not covering the whole test area); Value indicates number of animals; outline: as §1
Cavia porcellus [17] = species on record: Cavia porcellus; assay: Open epicutaneous test for sensitization in presence of lactone 8 as sensitizer on guinea pigs with skin intensity test scale (definite erythema covering the whole test area); Value indicates number of animals; outline: as §1
Cavia porcellus [18] = species on record: Cavia porcellus; assay: Open epicutaneous test for sensitization in presence of bihapten 1 as sensitizer on guinea pigs with skin intensity test scale (definite erythema covering the whole test area); Value indicates number of animals; outline: as §1
Cavia porcellus [19] = species on record: Cavia porcellus; assay: Open epicutaneous test for sensitization in presence of lactone 8 (pretreated with bihapten 1)as sensitizer on guinea pigs with skin intensity test scale (erythema plus swelling of the test area); outline: as §1
Cavia porcellus [20] = species on record: Cavia porcellus; assay: Open epicutaneous test for sensitization in presence of bihapten 1 as sensitizer on guinea pigs with skin intensity test scale (erythema plus swelling of the test area); Value indicates number of animals; outline: as §1
Cavia porcellus [21] = species on record: Cavia porcellus; assay: Open epicutaneous test for sensitization in presence of bihapten 1 as sensitizer on guinea pigs with skin intensity test scale (erythema plus swelling going well beyond the); Value indicates number of animals; outline: as §1
Cavia porcellus [22] = species on record: Cavia porcellus; assay: Open cutaneous test for sensitization in presence of lactone 8 as sensitizer on guinea pigs with skin intensity test scale (definite erythema covering the whole test area); Value indicates number of animals; outline: as §1
Cavia porcellus [23] = species on record: Cavia porcellus; assay: Open epicutaneous test for sensitization in presence of lactone 8 (pretreated with bihapten 1) as sensitizer on guinea pigs with skin intensity test scale (definite erythema covering the whole test area); Value indicates number of animals; outline: as §1
Cavia porcellus [24] = species on record: Cavia porcellus; assay: Open epicutaneous test for sensitization in presence of lactone 8 (pretreated with bihapten 1) as sensitizer on guinea pigs with skin intensity test scale (erythema plus swelling going well beyond); Value indicates number of animals; outline: as §1
Cavia porcellus [25] = species on record: Cavia porcellus; assay: Open cutaneous test for sensitization in presence of lactone 8 as sensitizer on guinea pigs with skin intensity test scale (no reaction); Value indicates number of animals; outline: as §1
Cavia porcellus [26] = species on record: Cavia porcellus; assay: Open cutaneous test for sensitization in presence of lactone 8 as sensitizer on guinea pigs with skin intensity test scale (slight erythema not covering the whole test area); Value indicates number of animals; outline: as §1
Cavia porcellus [27] = species on record: Cavia porcellus; assay: Open epicutaneous test for sensitization in presence of lactone 8 (pretreated with bihapten 1) as sensitizer on guinea pigs with skin intensity test scale (no reaction); Value indicates number of animals; outline: as §1
Cavia porcellus [28] = species on record: Cavia porcellus; assay: Open epicutaneous test for sensitization in presence of lactone 8 (pretreated with bihapten 1) as sensitizer on guinea pigs with skin intensity test scale (slight erythema not covering the whole test area); Value indicates number of animals; outline: as §1
Cavia porcellus [29] = species on record: Cavia porcellus; assay: Open cutaneous test for sensitization in presence of lactone 8 as sensitizer on guinea pigs with skin intensity test scale (erythema plus swelling going well beyond); Value indicates number of animals; outline: as §1
Cavia porcellus [30] = species on record: Cavia porcellus; assay: Open epicutaneous test for sensitization in presence of lactone 8 (pretreated with bihapten 1) as sensitizer on guinea pigs with skin intensity test scale (erythema plus swelling of the test area); Value indicates number of animals; outline: as §1
Cavia porcellus [31] = species on record: Cavia porcellus; assay: Open cutaneous test for sensitization in presence of lactone 8 as sensitizer on guinea pigs with skin intensity test scale (erythema plus swelling of the test area); Value indicates number of animals; outline: as §1
Cavia porcellus [32] = species on record: Cavia porcellus; assay: Open epicutaneous test for sensitization in presence of bihapten 1 as sensitizer on guinea pigs with skin intensity test scale (erythema plus swelling going well beyond); Value indicates number of animals; outline: as §1

C=C1CC(CCCCCCCCCc2cccc(O)c2O)OC1=O (configuration not stated)
Skin reaction (Cavia porcellus [1]): 0
Skin reaction (Cavia porcellus [2]): 0
No. of positive animals (Cavia porcellus [3]): 8
Average for skin reaction (Cavia porcellus [4]): 1.6
No. of positive animals (Cavia porcellus [5]): 8
Skin reaction (Cavia porcellus [6]): 0
Skin reaction (Cavia porcellus [7]): 0
Average for skin reaction (Cavia porcellus [8]): 1
No. of positive animals (Cavia porcellus [9]): 8
Skin reaction (Cavia porcellus [10]): 5
Skin reaction (Cavia porcellus [11]): 0
Skin reaction (Cavia porcellus [12]): 0
Average for skin reaction (Cavia porcellus [13]): 1
Skin reaction (Cavia porcellus [14]): 0
Skin reaction (Cavia porcellus [15]): 8
Skin reaction (Cavia porcellus [16]): 0
Skin reaction (Cavia porcellus [17]): 3
Skin reaction (Cavia porcellus [18]): 8
Skin reaction (Cavia porcellus [19]): 0
Skin reaction (Cavia porcellus [20]): 0
Skin reaction (Cavia porcellus [21]): 0

C=C1CC(CCCCCCCCCc2cccc(OC)c2OC)OC1=O (configuration not stated)
Skin reaction (Cavia porcellus [22]): 0
No. of positive animals (Cavia porcellus [3]): 8
Average for skin reaction (Cavia porcellus [4]): 3
Skin reaction (Cavia porcellus [23]): 2
Skin reaction (Cavia porcellus [24]): 0
No. of positive animals (Cavia porcellus [5]): 8
Skin reaction (Cavia porcellus [25]): 0
Skin reaction (Cavia porcellus [7]): 0
Skin reaction (Cavia porcellus [26]): 0
Average for skin reaction (Cavia porcellus [8]): 0.6
No. of positive animals (Cavia porcellus [9]): 0
Skin reaction (Cavia porcellus [27]): 0
Average for skin reaction (Cavia porcellus [13]): 0
Skin reaction (Cavia porcellus [28]): 6
Skin reaction (Cavia porcellus [16]): 0
Skin reaction (Cavia porcellus [29]): 8
Skin reaction (Cavia porcellus [30]): 0
Skin reaction (Cavia porcellus [18]): 0
Skin reaction (Cavia porcellus [20]): 0
Skin reaction (Cavia porcellus [31]): 0
Skin reaction (Cavia porcellus [32]): 0
